Test results from ChEMBL document CHEMBL5543089, “Discovery of a novel, highly potent EZH2 PROTAC degrader for targeting non-canonical oncogenic functions of EZH2” (Eur J Med Chem, 2024).
Activity calls are given as the source filed them. The calls are words filed in the database; no cut-off is given here.

What was measured:
Homo sapiens = species: Homo sapiens; assay: Inhibition of human PRMT1 assessed as methyltransferase activity using Histone H4 /H4 (1-15)-Biotin as substrate at 10 uM by radioisotope based MT HotSpot assay relative to control
In short: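 Radioisotope-based methyltransferase assay (MT HotSpot) run by a contract lab. Compound was tested at 10 μM against a panel of 20 methyltransferases, in duplicate. Values are means ± SD of two replicates.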

[1] = target: von Hippel-Lindau disease tumor suppressor/Histone-lysine N-methyltransferase EZH2 (Homo sapiens, UniProt Q15910+P40337); assay: PROTAC activity at VHL/EZH2 degradation in human RS4-11 cells assessed as protein degradation at 0.1 uM measured after 24 hrs by Western blot analysis; format: cell-based
In short: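 Cells were seeded at 0.5–2 million per well and treated for 24 h, or for the stated times at 300 nM in the time course. Lysis was in RIPA with protease inhibitors; ~10 μg protein was run on SDS-PAGE and blotted to PVDF. Detection used fluorescent immunoblotting for EZH2, EED and SUZ12, with β-actin as loading control. Blots are representative of two biological experiments.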

BT-549 = assay: Anti-proliferative activity against human BT-549 cells assessed as cell growth inhibition measured after 5 days incubation by CCK-8 assay; format: functional, cell-based; details: BT-549, 120 h
In short: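 Cells plated at 3,000–10,000 per well and exposed to serial dilutions for 5 days at 37 °C. CCK-8 (1x) was added for 2–4 h, with absorbance read at 450 nm against a 690 nm reference. IC50 was taken from curve fits. Leukemia lines were grown in RPMI-1640, K562 in IMDM and MDA-MB-468 in DMEM, all with 10 % FBS. Values are means ± SD of two biological experiments (three for BT549 and MDA-MB-468).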

Chain of von Hippel-Lindau disease tumor suppressor/Histone-lysine N-methyltransferase EZH2 (P40337 whole entry, looked up): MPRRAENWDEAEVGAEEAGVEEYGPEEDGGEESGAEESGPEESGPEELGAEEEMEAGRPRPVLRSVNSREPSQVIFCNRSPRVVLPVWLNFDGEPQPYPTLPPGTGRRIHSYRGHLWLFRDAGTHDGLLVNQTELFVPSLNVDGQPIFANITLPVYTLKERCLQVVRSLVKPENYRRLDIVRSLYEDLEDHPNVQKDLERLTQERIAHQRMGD
Chain of von Hippel-Lindau disease tumor suppressor/Histone-lysine N-methyltransferase EZH2 (Q15910 whole entry, looked up): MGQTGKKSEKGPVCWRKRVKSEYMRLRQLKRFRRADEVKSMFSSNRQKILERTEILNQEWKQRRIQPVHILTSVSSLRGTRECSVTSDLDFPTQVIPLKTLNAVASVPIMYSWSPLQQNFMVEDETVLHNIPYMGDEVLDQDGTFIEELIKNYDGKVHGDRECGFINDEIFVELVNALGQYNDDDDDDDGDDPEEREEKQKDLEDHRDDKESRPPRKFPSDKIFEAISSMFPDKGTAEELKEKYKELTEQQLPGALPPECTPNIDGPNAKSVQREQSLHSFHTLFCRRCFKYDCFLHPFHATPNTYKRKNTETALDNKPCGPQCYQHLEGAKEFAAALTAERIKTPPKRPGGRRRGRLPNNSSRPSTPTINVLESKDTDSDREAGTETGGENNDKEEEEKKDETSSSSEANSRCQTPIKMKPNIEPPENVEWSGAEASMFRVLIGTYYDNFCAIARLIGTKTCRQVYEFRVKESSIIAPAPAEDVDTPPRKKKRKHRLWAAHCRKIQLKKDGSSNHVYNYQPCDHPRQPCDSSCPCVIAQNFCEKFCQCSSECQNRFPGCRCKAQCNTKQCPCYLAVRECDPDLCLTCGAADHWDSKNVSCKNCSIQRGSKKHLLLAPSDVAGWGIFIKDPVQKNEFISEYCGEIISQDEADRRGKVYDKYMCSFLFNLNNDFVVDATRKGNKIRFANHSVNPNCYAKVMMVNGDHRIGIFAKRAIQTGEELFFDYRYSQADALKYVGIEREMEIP

In the case of `CCN(c1cc(-c2ccc(CN3CCN(CCC(=O)NCCCCCCCCCCC(=O)N[C@H](C(=O)N4C[C@H](O)C[C@H]4C(=O)NCc4ccc(-c5scnc5C)cc4)C(C)(C)C)CC3)cc2)cc(C(=O)NCc2c(C)cc(C)[nH]c2=O)c1C)C1CCOCC1`, the inhibition (Homo sapiens) is reported as < 50%, the Activity [1] is reported as “Active” and the IC50 (BT-549) is reported as 1450 nM.
